# Experimental data as given in ChEMBL document CHEMBL2040790 (Bioorg Med Chem Lett, 2012).
# Activity calls are given as the source filed them. No cut-off for these calls is given here.
# Columns and labels:
# Vaccinia virus [1] = assay: Antiviral activity against Vaccinia virus; type: functional, organism-based; conditions: Orthopoxvirus vaccinia
# La Crosse virus [2] = assay: Antiviral activity against La Crosse virus infected in african green monkey Vero cells assessed as inhibition of virus-induced cytopathic effect by fluorometric analysis; type: functional, organism-based
# La Crosse virus [3] = assay: Antiviral activity against La Crosse virus infected in african green monkey Vero cells assessed as inhibition of virus-induced cytopathic effect during single experiment set up by fluorometric analysis; type: functional, organism-based
# Vaccinia virus [4] = assay: Antiviral activity against Vaccinia virus during single experiment set up; type: functional, organism-based; conditions: Orthopoxvirus vaccinia
# [5] = Solubility of the compound in water; type: physicochemical
# [6] = Solubility of the compound in simulated gastric fluid; type: physicochemical; conditions: simulated gastric fluid; read-out: solubility
# [7] = Solubility of the compound in Caco2 transport buffer; type: physicochemical, Caco-2
# La Crosse virus [8] = assay: Antiviral activity against La Crosse virus infected in african green monkey Vero cells assessed as inhibition of virus-induced cytopathic effect at 5 uM after 4 days by spectrophotometric analysis; type: functional, organism-based
# Method in brief: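 Primary screen run at one fixed concentration of 5 μM. Compounds active at that level were then carried into dose-response testing (0.009–25 μM) against RVFV and LACV.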
# Rift Valley fever virus = assay: Antiviral activity against Rift Valley fever virus at 5 uM; type: functional, organism-based
# Method in brief: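 Single-concentration primary screen at 5 μM. Molecules active there and bearing viable scaffolds were then taken into concentration-response testing over 0.009–25 μM.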
# Ebolavirus = assay: Antiviral activity against Ebola virus; type: functional
# [9] = test system: Human immunodeficiency virus 1; assay: Antiviral activity against Human immunodeficiency virus 1; type: functional, organism-based
# Tacaribe virus = assay: Antiviral activity against Tacaribe virus; type: functional, organism-based; conditions: Mammarenavirus tacaribeense
# [10] = test system: Mammarenavirus choriomeningitidis; assay: Antiviral activity against Lymphocytic choriomeningitis virus; type: functional
# [11] = test system: Encephalomyocarditis virus; assay: Antiviral activity against Encephalomyocarditis virus; type: functional, organism-based
# Sindbis virus = assay: Antiviral activity against Sindbis virus; type: functional, organism-based
# Dengue virus = assay: Antiviral activity against Dengue virus; type: functional, organism-based
# [12] = test system: Orthohantavirus andesense; assay: Antiviral activity against Andes virus; type: functional
# [13] = test system: Respiratory syncytial virus; assay: Antiviral activity against Respiratory syncytial virus; type: functional, organism-based
# [14] = test system: unidentified influenza virus; assay: Antiviral activity against influenza virus; type: functional, organism-based
# Vaccinia virus [15] = assay: Antiviral activity against Vaccinia virus at 25 uM during one experiment of multiple experiment set up; type: functional, organism-based; conditions: Orthopoxvirus vaccinia
smiles,measurement,setting,value
CC(C)(C)c1ccc(C(=O)NC(=S)Nc2ccccc2CN)cc1,EC50,Vaccinia virus [1],> 25 µM
same,EC50,La Crosse virus [2],> 25 µM
same,EC50,La Crosse virus [3],6.93 µM
CC(C)(C)c1ccc(C(=O)NC(=S)Nc2ccccc2C(=O)O)cc1,EC50,Vaccinia virus [1],> 25 µM
same,EC50,La Crosse virus [2],> 25 µM
same,EC50,Vaccinia virus [4],2.29 µM
CNc1ccc(NC(=S)NC(=O)c2ccc(C(C)(C)C)cc2)c(Cl)c1.Cl,EC50,Vaccinia virus [1],0.33 µM
same,EC50,La Crosse virus [2],0.24 µM
same,solubility,[5],0.2 µg/mL
same,solubility,[6],3.2 µg/mL
same,solubility,[7],0.1 µg/mL
COc1cc(NC(=S)NC(=O)c2ccc(C(C)(C)C)cc2)ccc1NC(=O)c1ccccc1Cl,Activity,La Crosse virus [8],Active
same,Activity,Rift Valley fever virus,Active
same,Activity,Ebolavirus,Active
same,EC50,Vaccinia virus [1],0.25 µM
same,Activity,[9],Active
same,Activity,Tacaribe virus,Active
same,Activity,[10],Active
same,Activity,[11],Active
same,Activity,Sindbis virus,Active
same,Activity,Dengue virus,Active
same,Activity,[12],Active
same,Activity,[13],Active
same,Activity,[14],Active
same,EC50,La Crosse virus [2],0.27 µM
COc1cc(NC(=S)NC(=N)c2ccc(C(C)(C)C)cc2)ccc1NC(=O)c1ccccc1Cl,EC50,Vaccinia virus [1],7.64 µM
same,EC50,La Crosse virus [2],3.01 µM
same,Activity,Vaccinia virus [15],inactive
CC(C)(C)c1ccc(C(=O)NC(=S)Nc2ccc(N)c(N)c2)cc1,EC50,Vaccinia virus [1],> 25 µM
same,EC50,La Crosse virus [2],> 25 µM
same,EC50,Vaccinia virus [4],7.78 µM
